Measurements published in ChEMBL document CHEMBL2375266, “Design and synthesis of 2-substituted benzoxazoles as novel PTP1B inhibitors” (Bioorg Med Chem Lett, 2013).

Columns and labels:
[1] = biological target: T1, Tyrosine-protein phosphatase non-receptor type 1 (Homo sapiens, UniProt P18031); assay: Inhibition of PTP1B (unknown origin)-mediated pNPP hydrolysis to 4-nitrophenol after 60 mins by spectrophotometric analysis
T1 sequence (P18031 whole entry): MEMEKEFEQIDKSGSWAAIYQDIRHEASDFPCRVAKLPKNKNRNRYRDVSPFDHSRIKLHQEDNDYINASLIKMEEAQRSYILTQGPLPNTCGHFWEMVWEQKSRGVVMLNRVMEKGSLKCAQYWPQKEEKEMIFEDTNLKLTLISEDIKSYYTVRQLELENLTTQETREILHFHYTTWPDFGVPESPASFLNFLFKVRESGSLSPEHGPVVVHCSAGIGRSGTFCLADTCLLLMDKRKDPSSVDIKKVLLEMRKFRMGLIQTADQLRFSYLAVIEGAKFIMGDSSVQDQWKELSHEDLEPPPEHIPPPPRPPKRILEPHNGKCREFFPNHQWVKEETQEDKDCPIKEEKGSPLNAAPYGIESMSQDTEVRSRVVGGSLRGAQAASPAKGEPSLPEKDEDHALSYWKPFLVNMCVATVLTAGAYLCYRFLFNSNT
Summary of the method: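 Colorimetric pNPP assay at room temperature in 25 mM Tris pH 7.5, 75 mM NaCl, 1 mM DTT, 0.1% BSA. Compound dilution series was added, and the reaction was started with 5 nM PTP1B. After 60 min it was stopped with NaOH. 4-Nitrophenol was read at 405 nm, with corrections for substrate and compound absorbance.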

[2] = biological target: T2, Tyrosine-protein phosphatase non-receptor type 2 (Homo sapiens, UniProt P17706); assay: Inhibition of TCPTP (unknown origin)
T2 sequence (P17706 whole entry): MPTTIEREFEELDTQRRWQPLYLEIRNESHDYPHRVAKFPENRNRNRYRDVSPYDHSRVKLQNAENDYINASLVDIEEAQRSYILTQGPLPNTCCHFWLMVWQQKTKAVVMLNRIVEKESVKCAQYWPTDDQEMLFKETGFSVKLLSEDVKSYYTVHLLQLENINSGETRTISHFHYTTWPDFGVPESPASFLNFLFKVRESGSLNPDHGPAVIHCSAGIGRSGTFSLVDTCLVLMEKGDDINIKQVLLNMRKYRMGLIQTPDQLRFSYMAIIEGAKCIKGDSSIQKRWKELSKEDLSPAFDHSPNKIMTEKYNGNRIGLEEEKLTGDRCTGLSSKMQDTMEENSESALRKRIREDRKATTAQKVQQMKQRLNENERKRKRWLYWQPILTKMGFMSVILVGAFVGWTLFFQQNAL

[3] = biological target: T1, Tyrosine-protein phosphatase non-receptor type 1; assay: Inhibition of PTP1B (unknown origin)

## O=C(O)C(=O)Nc1ccc(CC(c2nc3ccccc3o2)S(=O)(=O)NCCc2ccc(Cl)cc2)cc1 (stereo not given)
[1]
  Ki: 41 µM

## O=C(O)c1ccc(CC(c2nc3ccccc3[nH]2)S(=O)(=O)Nc2ccc(F)cc2)cc1 (stereo not given)
[1]
  Ki: > 500 µM

## O=C(O)C(=O)Nc1ccc(C[C@H](c2nc3ccccc3o2)S(=O)(=O)Nc2ccc(F)cc2)cc1
[1]
  Ki: 35 µM

## CC(C)(C)c1ccc(CN(Cc2ccc(C(C)(C)C)cc2)S(=O)(=O)C(Cc2ccc(NC(=O)C(=O)O)cc2)c2nc3ccccc3o2)cc1 (stereo not given)
[1]
  Ki: 14.9 µM
[2]
  Ki: 6.4 µM

## CCc1cc(CN(C(C)=O)C(=O)NCCCCOc2cccc(O)c2C(=O)OC)ccc1N(C(=O)C(=O)O)c1ccccc1C(=O)O
[3]
  Ki: 0.018 µM

## O=C(O)C(=O)Nc1ccc(CC(c2nc3ccccc3o2)S(=O)(=O)NC(=O)c2ccc(Cl)cc2)cc1 (stereo not given)
[1]
  Ki: 82.4 µM
[2]
  Ki: 13.1 µM

## O=C(O)C(=O)Nc1ccc(CC(c2nc3ccccc3[nH]2)S(=O)(=O)Nc2ccc(F)cc2)cc1 (stereo not given)
[1]
  Ki: 67.5 µM

## O=C(O)C(=O)Nc1ccc(CC(c2nc3ccccc3o2)S(=O)(=O)N(Cc2ccccc2C(F)(F)F)Cc2ccccc2C(F)(F)F)cc1 (stereo not given)
[1]
  Ki: 6.8 µM

## O=C(O)C(=O)Nc1ccc(CC(c2nc3ccccc3o2)S(=O)(=O)N(Cc2ccc(C(F)(F)F)cc2)Cc2ccc(C(F)(F)F)cc2)cc1 (stereo not given)
[1]
  Ki: 7.7 µM
[2]
  Ki: 12.5 µM

## O=S(=O)(Nc1ccc(F)cc1)C(Cc1ccc(O)c(O)c1)c1nc2ccccc2[nH]1 (stereo not given)
[1]
  Ki: 211 µM

## CC(C)(C)NS(=O)(=O)C(Cc1ccc(NC(=O)C(=O)O)cc1)c1nc2ccccc2o1 (stereo not given)
[1]
  Ki: 228 µM
[2]
  Ki: 135 µM

## COc1ccc(NS(=O)(=O)C(Cc2ccc(NC(=O)C(=O)O)cc2)c2nc3ccccc3o2)cc1 (stereo not given)
[1]
  Ki: 68.8 µM
[2]
  Ki: 134 µM

## CC(=O)NS(=O)(=O)C(Cc1ccc(NC(=O)C(=O)O)cc1)c1nc2ccccc2o1 (stereo not given)
[1]
  Ki: 63 µM
[2]
  Ki: 86.5 µM

## COc1ccc(CN(Cc2ccc(OC)cc2)S(=O)(=O)C(Cc2ccc(NC(=O)C(=O)O)cc2)c2nc3ccccc3o2)cc1 (stereo not given)
[1]
  Ki: 14 µM
[2]
  Ki: 18.9 µM

## Cc1ccc(NS(=O)(=O)C(Cc2ccc(NC(=O)C(=O)O)cc2)c2nc3ccccc3o2)cc1 (stereo not given)
[1]
  Ki: 62 µM
[2]
  Ki: 9.2 µM

## O=C(O)COc1ccc(CC(c2nc3ccccc3o2)S(=O)(=O)Nc2ccc(F)cc2)cc1O (stereo not given)
[1]
  Ki: 66.5 µM

## O=C(O)C(=O)Nc1ccc(CC(c2nc3ccccc3o2)S(=O)(=O)N(Cc2ccc(F)cc2)Cc2ccc(F)cc2)cc1 (stereo not given)
[1]
  Ki: 10 µM

## NS(=O)(=O)C(Cc1ccc(NC(=O)C(=O)O)cc1)c1nc2ccccc2o1 (stereo not given)
[1]
  Ki: 331 µM
[2]
  Ki: 137 µM

## CC(C)Oc1ccc(NS(=O)(=O)C(Cc2ccc(NC(=O)C(=O)O)cc2)c2nc3ccccc3o2)cc1 (stereo not given)
[1]
  Ki: 92 µM
[2]
  Ki: 101 µM

## O=C(O)C(=O)Nc1ccc(CC(c2nc3ccccc3o2)S(=O)(=O)NC(=O)c2ccccc2)cc1 (stereo not given)
[1]
  Ki: 125 µM
[2]
  Ki: 256 µM

## O=C(O)C(=O)Nc1ccc(CC(c2nc3ccccc3o2)S(=O)(=O)Nc2ccc(C(F)(F)F)cc2)cc1 (stereo not given)
[1]
  Ki: 23.6 µM
[2]
  Ki: 8 µM

## O=C(O)C(=O)Nc1ccc(CC(c2nc3ccccc3o2)S(=O)(=O)N(Cc2ccc(OC(F)(F)F)cc2)Cc2ccc(OC(F)(F)F)cc2)cc1 (stereo not given)
[1]
  Ki: 16.8 µM
[2]
  Ki: 17.2 µM

## CCCCNS(=O)(=O)C(Cc1ccc(NC(=O)C(=O)O)cc1)c1nc2ccccc2o1 (stereo not given)
[1]
  Ki: 82.4 µM
[2]
  Ki: 33.4 µM

## O=C(O)C(=O)Nc1ccc(C[C@H](c2nc3ccccc3o2)S(=O)(=O)N(Cc2ccc(Cl)cc2)Cc2ccc(Cl)cc2)cc1
[1]
  Ki: 6.7 µM
[2]
  Ki: 3.7 µM

## O=C(O)COc1ccc(CC(c2nc3ccccc3[nH]2)S(=O)(=O)Nc2ccc(F)cc2)cc1O (stereo not given)
[1]
  Ki: 162 µM

## CN(c1ccc(F)cc1)S(=O)(=O)C(Cc1ccc(NC(=O)C(=O)O)cc1)c1nc2ccccc2[nH]1 (stereo not given)
[1]
  Ki: 125 µM

## O=C(O)C(=O)Nc1ccc(CC(c2nc3ccccc3o2)S(=O)(=O)N(Cc2cccc(C(F)(F)F)c2)Cc2cccc(C(F)(F)F)c2)cc1 (stereo not given)
[1]
  Ki: 35 µM
[2]
  Ki: 21 µM

## O=C(O)CN(CC(=O)O)S(=O)(=O)C(Cc1ccc(NC(=O)C(=O)O)cc1)c1nc2ccccc2o1 (stereo not given)
[1]
  Ki: 235 µM
[2]
  Ki: 22 µM
